Data from ChEMBL document CHEMBL1131590, “Muscarinic agonists with antipsychotic-like activity: structure-activity relationships of 1,2,5-thiadiazole analogues with functional dopamine antagonist activity” (J Med Chem, 1998).
The source made the active and inactive calls. The rule behind the calls is not given here.

What was measured:
Mus musculus [1] = assay: Tremor after subcutaneous administration in mice was determined; format: functional; settings: sc
Method in brief: (§1)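 Mice received saline or drug sc. Side effects were scored 30 min after injection on a three-grade scale and expressed as percent of the maximum possible score. ED50 was obtained by graphic interpolation of the dose-response curve.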

Mus musculus [2] = assay: Salivation after subcutaneous administration in mice; format: functional; settings: sc; method in brief: as §1
Rattus norvegicus [3] = assay: Inhibition of conditioned avoidance response in rat following s.c. administration.; format: functional; settings: sc
Method in brief: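 Rats were tested sc over a full dose range in the conditioned avoidance model, six rats per point, up to 50 trials per session. ED50 is the dose giving 50% of the drug's maximal effect on avoidance responding.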

Rattus norvegicus [4] = assay: Conditioned avoidance responding in rat after subcutaneous administration (1 mg/kg); expressed as avoidance response/response failure; format: functional
Method in brief: (§2)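 Single-dose screen in rats, given sc at the dose listed in each line. Each session typically ran 50 trials. Percent avoidance responses and percent response failures were recorded.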

[5] = In vitro inhibition of [3H]Oxo-Mas binding to M2 and M4 receptors in rat brain homogenate.
Mus musculus [6] = assay: Inhibition of apomorphine-induced climbing following s.c. administration in mice.; format: functional; settings: sc
Method in brief: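 Male Bom:NMRI mice, n=10 per group, received saline or drug sc 50 min before the trial and apomorphine 2 mg/kg sc 20 min before it. Each mouse was placed alone in a cylindrical wire cage, and climbing time over a 60-s trial was recorded automatically. ED50 and 95% confidence limits came from logistic nonlinear regression over 3-4 doses.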

Rattus norvegicus [7] = assay: Conditioned avoidance responding in rat after subcutaneous administration (3 mg/kg); expressed as avoidance response/response failure; format: functional; method in brief: as §2
Rattus norvegicus [8] = assay: Conditioned avoidance responding in rat after subcutaneous administration (0.3 mg/kg); expressed as avoidance response/response failure; 29/19; format: functional, organism-based
Rattus norvegicus [9] = assay: Conditioned avoidance responding in rat after subcutaneous administration (1 mg/kg); expressed as avoidance response/response failure; 18/21; format: functional, organism-based
Rattus norvegicus [10] = assay: Conditioned avoidance responding in rat after subcutaneous administration (3 mg/kg); expressed as avoidance response/response failure; 48/20; format: functional, organism-based; method in brief: as §2
[11] = In vitro inhibition of [3H]Oxo-Mas binding to M2 and M4 receptors in rat brain homogenate.; remark: listed apart in the source
Rattus norvegicus [12] = assay: Conditioned avoidance responding in rat after subcutaneous administration (0.3 mg/kg); expressed as avoidance response/response failure; 16/1; format: functional, organism-based; method in brief: as §2
Rattus norvegicus [13] = assay: Conditioned avoidance responding in rat after subcutaneous administration (0.3 mg/kg); expressed as avoidance response/response failure; 24/63; format: functional, organism-based; method in brief: as §2
Rattus norvegicus [14] = assay: Conditioned avoidance responding in rat after subcutaneous administration (0.3 mg/kg); expressed as avoidance response/response failure; 9/55; format: functional, organism-based
Rattus norvegicus [15] = assay: Conditioned avoidance responding in rat after subcutaneous administration (0.3 mg/kg); expressed as avoidance response/response failure; 3/41; format: functional, organism-based

Row | Structure (SMILES) | ED50 (Mus musculus [1]) | ED50 (Mus musculus [2]) | ED50 (Rattus norvegicus [3]) | IC50 [5] | ED50 (Mus musculus [6]) | Activity (Rattus norvegicus [7]) | further results
1 | CCCCSc1nsnc1[C@@H]1CN2CCC[C@H]1C2 | > 3 mg/kg | > 3 mg/kg | 0.018 mg/kg | 0.53 nM | 0.026 mg/kg |  | Activity (Rattus norvegicus [4]): 8%
2 | CCCCSc1nsnc1C1CN2CCC[C@H]1C2 (some centres not stated) |  |  | 0.007 mg/kg | 0.47 nM | 0.045 mg/kg |  | Activity (Rattus norvegicus [4]): 32%
3 | CCCCSc1nsnc1C1CN2CC[C@H]1C2 (some centres not stated) |  |  | < 1 mg/kg | 1.3 nM |  | 0% | 
4 | CCCCCCSc1nsnc1C1CN2CCC[C@H]1C2 (some centres not stated) |  |  | 0.1 mg/kg | 3.3 nM | 0.06 mg/kg |  | Activity (Rattus norvegicus [8]): Weak activity
5 | CC[C@@H]1C(=O)OC[C@@H]1Cc1cncn1C [PILOCARPINE] | > 10 mg/kg | 4 mg/kg | 4.5 mg/kg | 67 nM | 3.87 mg/kg |  | Activity (Rattus norvegicus [9]): Weak activity
6 | CCCCSc1nsnc1[C@H]1CN2CCC[C@H]1C2 | > 1 mg/kg | > 1 mg/kg | > 3 mg/kg | 2.3 nM | > 1 mg/kg |  | Activity (Rattus norvegicus [10]): Weak activity
7 | CCCCSc1nsnc1C1CN2CCC1CC2 (configuration not stated) [VEDACLIDINE] |  |  | 0.1 mg/kg | 2.2 nM |  | 18% | 
8 | CCCSc1nsnc1[C@@H]1CN2CCC[C@H]1C2 | 1.3 mg/kg | > 3 mg/kg | 0.03 mg/kg | 0.65 nM | 0.17 mg/kg | 39% | 
9 | CCCCSc1nsnc1C1=CCCN(C)C1 |  |  | 2.8 mg/kg |  |  | 57% | IC50 [11]: 1.3 nM
10 | CCCCSc1nsnc1[C@H]1CN2CCC[C@@H]1C2 | > 0.3 mg/kg | > 0.3 mg/kg | 0.017 mg/kg | 0.5 nM | 0.012 mg/kg |  | Activity (Rattus norvegicus [12]): Active
11 | O=C1CCCN1CC#CCN1CCCC1 [OXOTREMORINE] | 0.24 mg/kg | 0.2 mg/kg | 0.3 mg/kg | 5 nM | 0.09 mg/kg |  | Activity (Rattus norvegicus [13]): inactive
12 | CCCSc1nsnc1[C@H]1CN2CCC[C@H]1C2 | > 30 mg/kg | > 30 mg/kg | > 3 mg/kg | 3.6 nM | 2.21 mg/kg | 86% | 
13 | CCCSc1nsnc1[C@@H]1CN2CCC[C@@H]1C2 | > 30 mg/kg | > 30 mg/kg | > 3 mg/kg | 13.3 nM | 2.2 mg/kg | 51% | 
14 | O=C(CCCN1CCC(O)(c2ccc(Cl)cc2)CC1)c1ccc(F)cc1 [HALOPERIDOL] |  |  | 0.11 mg/kg |  | 0.08 mg/kg |  | Activity (Rattus norvegicus [14]): inactive
15 | CCCCSc1nsnc1C1CN2CC[C@@H]1C2 (some centres not stated) |  |  | > 1 mg/kg | 4.2 nM |  | 100% | 
16 | CCSc1nsnc1C1CN2CCC[C@H]1C2 (some centres not stated) |  |  | 0.045 mg/kg | 1.3 nM | 0.047 mg/kg |  | 
17 | CCCCCSc1nsnc1C1CN2CCC[C@H]1C2 (some centres not stated) |  |  | 0.065 mg/kg | 2.5 nM | 0.054 mg/kg |  | Activity (Rattus norvegicus [15]): inactive
18 | CCCSc1nsnc1C1CN2CCC[C@H]1C2 (some centres not stated) |  |  | 0.056 mg/kg | 1.4 nM | 0.056 mg/kg |  | Activity (Rattus norvegicus [4]): 41%
19 | CCCSc1nsnc1[C@H]1CN2CCC[C@@H]1C2 | 2.2 mg/kg | > 3 mg/kg | 0.013 mg/kg | 0.64 nM | 0.021 mg/kg | 31% | 
20 | CCCCSc1nsnc1[C@@H]1CN2CCC[C@@H]1C2 |  |  | > 3 mg/kg | 9.9 nM |  | 86% | 
21 | CSc1nsnc1C1CN2CCC[C@H]1C2 (some centres not stated) |  |  | 0.14 mg/kg | 2.9 nM | 0.2 mg/kg |  | 
22 | CCCCSc1nsnc1C1CN2CCC[C@@H]1C2 (some centres not stated) |  |  | > 3 mg/kg | 6.1 nM |  | 97% | 
